In brackets after ≈: the same amount, converted by molar mass.
Key:
Staphylococcus aureus = experiment: Antibacterial activity against Staphylococcus aureus ATCC 6538 after 24 hrs by broth dilution assay; format: functional
[1] = tested on: Staphylococcus epidermidis; experiment: Antibacterial activity against Staphylococcus epidermidis ATCC 14990 after 24 hrs by broth dilution assay; format: functional
Procedure, shortened: (§1)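 Microdilution in nutrient broth at 37 °C, about (1-5) × 10^5 cfu/mL inoculum, compounds in DMSO (≤1% v/v, matched DMSO controls), in triplicate. Growth followed by OD550. Wells without visible growth after 24 h on a rotary shaker were subcultured in duplicate onto nutrient agar and colonies counted after overnight incubation. MIC is the lowest concentration inhibiting growth at 24 h.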

Bacillus subtilis = experiment: Antibacterial activity against Bacillus subtilis ATCC 6051 after 24 hrs by broth dilution assay; format: functional
Bacillus cereus = experiment: Antibacterial activity against Bacillus cereus ATCC 21772 after 24 hrs by broth dilution assay; format: functional
Enterococcus faecalis = experiment: Antibacterial activity against Enterococcus faecalis ATCC 29212 after 24 hrs by broth dilution assay; format: functional; settings: ATCC 29212, 24 h
Procedure, shortened: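 Microdilution in brain heart infusion broth, shaken at 37 °C, about (1-5) × 10^5 cfu/mL start, DMSO ≤1% v/v with matched controls, in triplicate. OD550 read. Clear wells at 24 h were subcultured in duplicate onto brain heart infusion agar and counted after overnight incubation. MIC is the lowest concentration giving growth inhibition.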

[2] = tested on: Mycolicibacterium smegmatis; experiment: Antibacterial activity against Mycobacterium smegmatis ATCC 19420 after 48 hrs by broth dilution assay; format: functional; settings: ATCC 19420, 48 h
Procedure, shortened: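 Brain heart infusion broth with 0.06% Tween 80, 37 °C on a rotary shaker, inoculum about (1-5) × 10^5 cfu/mL, DMSO ≤1% v/v with matched controls, in triplicate. OD550 monitored.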

Escherichia coli = experiment: Antibacterial activity against Escherichia coli ATCC 9637 after 24 hrs by broth dilution assay; format: functional; settings: ATCC 9637, 24 h; procedure, shortened: as §1
Proteus mirabilis = experiment: Antibacterial activity against Proteus mirabilis CECT 170 after 24 hrs by broth dilution assay; format: functional; settings: CECT 170, 24 h; procedure, shortened: as §1
Pseudomonas aeruginosa = experiment: Antibacterial activity against Pseudomonas aeruginosa AK958 after 24 hrs by broth dilution assay; format: functional; settings: AK958, 24 h; procedure, shortened: as §1
Salmonella = experiment: Antibacterial activity against Salmonella CECT 4569 after 24 hrs by broth dilution assay; format: functional; settings: CECT 4569, 24 h; procedure, shortened: as §1
HeLa [3] = experiment: Cytotoxicity against human HeLa cells at lag phase of growth after 48 hrs by MTT assay; format: functional, cell-based
Procedure, shortened: (§2)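 Monolayers grown in DMEM with 5% fetal calf serum and penicillin-streptomycin at 37 °C, 5% CO2. 2×10^4 cells/well in lag or log phase were exposed for 48 h to a concentration series of compounds predissolved in DMSO. MTT formazan was dissolved in DMSO and read at 550 nm. IC50 taken from the curve; three independent experiments.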

HeLa [4] = experiment: Cytotoxicity against human HeLa cells at exponential phase of growth after 48 hrs by MTT assay; format: functional, cell-based; procedure, shortened: as §2
HEp-2 [5] = experiment: Cytotoxicity against human Hep2 cells at lag phase of growth after 48 hrs by MTT assay; format: functional, cell-based; procedure, shortened: as §2
HEp-2 [6] = experiment: Cytotoxicity against human Hep2 cells at exponential phase of growth after 48 hrs by MTT assay; format: functional, cell-based; procedure, shortened: as §2
A549 [7] = experiment: Cytotoxicity against human A549 cells at lag phase of growth after 48 hrs by MTT assay; format: functional, cell-based; procedure, shortened: as §2
A549 [8] = experiment: Cytotoxicity against human A549 cells at exponential phase of growth after 48 hrs by MTT assay; format: functional, cell-based; procedure, shortened: as §2
MCF7 [9] = experiment: Cytotoxicity against human MCF7 cells at lag phase of growth after 48 hrs by MTT assay; format: functional, cell-based; procedure, shortened: as §2
MCF7 [10] = experiment: Cytotoxicity against human […] cells at exponential phase of growth after 48 hrs by MTT assay; format: functional, cell-based; procedure, shortened: as §2
Vero [11] = experiment: Cytotoxicity against african green monkey Vero cells at lag phase of growth after 48 hrs by MTT assay; format: cell-based, Chlorocebus sabaeus; procedure, shortened: as §2
Vero [12] = experiment: Cytotoxicity against african green monkey Vero cells at exponential phase of growth after 48 hrs by MTT assay; format: cell-based, Chlorocebus sabaeus; procedure, shortened: as §2
Candida albicans = experiment: Antibacterial activity against Candida albicans CECT 1039 after 24 hrs by broth dilution assay
[13] = Homo sapiens, HeLa, 48 h, read-out: IC50
[14] = Homo sapiens, HEp-2, 48 h, read-out: IC50
[15] = Homo sapiens, A549, 48 h, read-out: IC50
[16] = Homo sapiens, MCF7, 48 h, read-out: IC50
[17] = Chlorocebus sabaeus, Vero, 48 h, read-out: IC50

Structure (SMILES)	MIC (Staphylococcus aureus) [µg/mL]	MIC [1] [µg/mL]	MIC (Bacillus subtilis) [µg/mL]	MIC (Enterococcus faecalis) [µg/mL]	MIC [2] [µg/mL]	MIC (Escherichia coli) [µg/mL]	MIC (Proteus mirabilis) [µg/mL]	MIC (Pseudomonas aeruginosa) [µg/mL]	MIC (Salmonella) [µg/mL]	MIC (Candida albicans) [µg/mL]	MI50 (Bacillus cereus) [µg/mL]	IC50 (HeLa [3]; [13]) [µM]	IC50 (HeLa [4]; [13]) [µM]	IC50 (HEp-2 [5]; [14]) [µM]	IC50 (HEp-2 [6]; [14]) [µM]	IC50 (A549 [7]; [15]) [µM]	IC50 (MCF7 [9]; [16]) [µM]	IC50 (MCF7 [10]; [16]) [µM]	IC50 (Vero [11]; [17]) [µM]	IC50 (Vero [12]; [17]) [µM]	also measured
C[C@H]1COc2c1cc1c(c2O)[C@@]23CCCC(C)(C)[C@@H]2C[C@@H]1OC3=O	>40	>40	>40	> 40	> 40	> 40	> 40	> 40	> 40	>40	>40	56.1	37.8	> 60	> 60	> 60	> 60	> 60	> 60	> 60	IC50 (A549 [8]; [15]): 51.5 µM
C[C@H]1COC2=C1C(=O)C1=C(C2=O)[C@@]23CCCC(C)(C)[C@@H]2C[C@@H]1OC3=O	>40	>40	>40	> 40	> 40	> 40	> 40	> 40	> 40	>40	>40	50.3	17.5	> 58.4	39.8	> 58.4	33	18.4	> 58.4	> 58.4	IC50 (A549 [8]; [15]): 40.4 µM
CC(=O)OC[C@H](C)C1=C(OC(C)=O)C(O)C2=C(C1=O)[C@@H]1C[C@H]3C(C)(C)CCC[C@]23C(=O)O1 (some centres undefined)	>40	>40	>40	> 40	> 40	> 40	> 40	> 40	> 40	>40	>40	33.8	40.5	> 45	> 45		> 45	> 45	> 45	> 45	
COC(=O)C1=C(/C=C(\C(=O)OC)C(C)C)[C@@H]2C[C@H]3C(C)(C)CCC[C@]13C(=O)O2	>40	>40	>40	> 40	> 40	> 40	> 40	> 40	> 40	>40	>40										IC50 (HeLa [3]; hela): Not Active; IC50 (HeLa [4]; hela): Not Active; IC50 (HEp-2 [5]; hep-2): Not Active; IC50 (HEp-2 [6]; hep-2): Not Active; IC50 (A549 [8]; a549): Not Active; IC50 (MCF7 [9]; mcf7): Not Active; IC50 (MCF7 [10]; mcf7): Not Active; IC50 (Vero [11]; vero): Not Active; IC50 (Vero [12]; vero): Not Active
CC(C)c1cc2c(c(O)c1O)[C@@]1(C(=O)O)CCCC(C)(C)[C@@H]1C[C@H]2Sc1ccccc1												4.8	11.1	15.2	18.9				6.1	21.1	
CO/N=C(\C(=O)N[C@@H]1C(=O)N2C(C(=O)O)=C(COC(C)=O)CS[C@H]12)c1csc(N)n1 [CEFOTAXIME]				> 40	> 40	> 40	> 40	> 40	> 40												MIC (Staphylococcus aureus; Staphylococcus aureus, ATCC 6538, 24 h, read-out: MIC): 1.25 µg/mL (≈ 2.74 µM); MIC ([1]; Staphylococcus epidermidis, ATCC 14990, 24 h, read-out: MIC): 2.5 µg/mL (≈ 5.49 µM); MIC (Bacillus subtilis; Bacillus subtilis, ATCC 6051, 24 h, read-out: MIC): 8 µg/mL (≈ 17.6 µM); MIC (Bacillus cereus; Bacillus cereus, ATCC 21772, 24 h): 10 µg/mL (≈ 22 µM)
CC(C)C1=CC2=C(C(=O)C1=O)[C@@]13CCCC(C)(C)[C@@H]1[C@@H](O)[C@@H]2OC3=O [ISOROSMAQUINONE]												25	30.8	39.5	39.2				> 60	> 60	
Sc1ncnc2nc[nH]c12 [MERCAPTOPURINE ANHYDROUS]												2.9	4.1	431	318	47	1.4	5.8	67.5	119	IC50 (A549 [8]; [15]): 49.3 µM

More lines, main results first:

MIC (Staphylococcus aureus) [µg/mL]	MIC [1] [µg/mL]	MIC (Bacillus subtilis) [µg/mL]	MIC (Enterococcus faecalis) [µg/mL]	MIC [2] [µg/mL]	MIC (Escherichia coli) [µg/mL]	MIC (Proteus mirabilis) [µg/mL]	MIC (Pseudomonas aeruginosa) [µg/mL]	MIC (Salmonella) [µg/mL]	MIC (Candida albicans) [µg/mL]	Structure (SMILES)	MI50 (Bacillus cereus) [µg/mL]	IC50 (HeLa [3]; [13]) [µM]	IC50 (HeLa [4]; [13]) [µM]	IC50 (HEp-2 [5]; [14]) [µM]	IC50 (HEp-2 [6]; [14]) [µM]	IC50 (A549 [7]; [15]) [µM]	IC50 (MCF7 [9]; [16]) [µM]	IC50 (MCF7 [10]; [16]) [µM]	IC50 (Vero [11]; [17]) [µM]	IC50 (Vero [12]; [17]) [µM]	also measured
>40	>40	>40	> 40	> 40	> 40	> 40	> 40	> 40	>40	COC(=O)C1=C2C=C(C(C)C)COC2(O)[C@H]2OC(=O)[C@@]13CCCC(C)(C)[C@H]23 (some centres undefined)	>40	> 60	> 60	> 60	> 60	> 60	> 60	42.6	> 60	> 60	IC50 (A549 [8]; [15]): 39.4 µM
>40	>40	>40	> 40	> 40	> 40	> 40	> 40	> 40	>40	Cc1coc2c1C(=O)C1=C(C2=O)[C@@]23CCCC(C)(C)[C@@H]2C[C@@H]1OC3=O	>40	> 58.8	> 58.8			48.8	> 58.8	> 58.8	> 58.8	> 58.8	IC50 (A549 [8]; [15]): > 58.8 µM
>40	>40	>40	> 40	> 40	> 40	> 40	> 40	> 40	>40	CC(C)C1=CC2=C(C(=O)C1=O)[C@@]13CCCC(C)(C)[C@@H]1C[C@@H]2OC3=O	>40	> 60	40.2	> 60	> 60						
>40	>40	>40	> 40	> 40	> 40	> 40	> 40	> 40	>40	COc1c2c(c(O)c3c1[C@@H](C)CO3)[C@@]13CCCC(C)(C)[C@@H]1C[C@@H]2OC3=O	>40										IC50 (HeLa [3]; hela): Not Active; IC50 (HeLa [4]; hela): Not Active; IC50 (HEp-2 [5]; hep-2): Not Active; IC50 (HEp-2 [6]; hep-2): Not Active; IC50 (A549 [8]; a549): Not Active; IC50 (MCF7 [9]; mcf7): Not Active; IC50 (MCF7 [10]; mcf7): Not Active; IC50 (Vero [11]; vero): Not Active; IC50 (Vero [12]; vero): Not Active
>40	>40	>40	> 40	> 40	> 40	> 40	> 40	> 40	>40	COc1c(C(C)C)cc2c(c1OC)[C@@]13CCCC(C)(C)[C@@H]1[C@H](OC3=O)[C@@H]2OCc1ccccc1	>40										IC50 (HeLa [3]; hela): Not Active; IC50 (HeLa [4]; hela): Not Active; IC50 (HEp-2 [5]; hep-2): Not Active; IC50 (HEp-2 [6]; hep-2): Not Active; IC50 (A549 [7]; a549): Not Active; IC50 (A549 [8]; a549): Not Active; IC50 (MCF7 [9]; mcf7): Not Active; IC50 (MCF7 [10]; mcf7): Not Active; IC50 (Vero [11]; vero): Not Active; IC50 (Vero [12]; vero): Not Active
